# Only some compounds are listed: those with a hit (about 2.1% of all), similar ones and a draw of the others.
# RanGTP-Impb inh: inhibitors of RanGTP-importin-beta interaction, primary screen, biochemical, FRET, CFP-Ran, YFP-importin-beta, homogeneous; inhibition, % (concentration not given with the values); cell-free CFP-Ran/YFP-importin-beta FRET ratio; 1.1% of 300,000 active; Ran GTPase (GTP-bound) - importin-beta complex;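 active = more than half of the replicate wells show a fall in the fluorescence ratio signal beyond about 16%, limit read from the data, passing the limit was not always enough; inconclusive = exactly half of the replicate wells pass the set limit; inactive = fewer than half of replicates pass the limit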;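 note: 0% = DMSO wells and 100% = Ran loaded with GDP instead of GTP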
# FAS-TE inh: FAS thioesterase domain inhibitors, primary screen, biochemical, fluorescence intensity, uHTS. Fatty acid synthase (Homo sapiens), P49327. recombinant FAS-TE, OMFH fluorogenic substrate, fluorescence endpoint. inhibition, % at 15 µM. 0.67% of 360,000 active;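 active = compounds whose normalised, plate-corrected inhibition of enzyme fluorescence in the single-dose primary screen is 50% or more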;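 note: 0% = DMSO with enzyme and 100% = substrate without enzyme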
# Target sequence (P49327 whole entry, looked up, the tested form may be a part): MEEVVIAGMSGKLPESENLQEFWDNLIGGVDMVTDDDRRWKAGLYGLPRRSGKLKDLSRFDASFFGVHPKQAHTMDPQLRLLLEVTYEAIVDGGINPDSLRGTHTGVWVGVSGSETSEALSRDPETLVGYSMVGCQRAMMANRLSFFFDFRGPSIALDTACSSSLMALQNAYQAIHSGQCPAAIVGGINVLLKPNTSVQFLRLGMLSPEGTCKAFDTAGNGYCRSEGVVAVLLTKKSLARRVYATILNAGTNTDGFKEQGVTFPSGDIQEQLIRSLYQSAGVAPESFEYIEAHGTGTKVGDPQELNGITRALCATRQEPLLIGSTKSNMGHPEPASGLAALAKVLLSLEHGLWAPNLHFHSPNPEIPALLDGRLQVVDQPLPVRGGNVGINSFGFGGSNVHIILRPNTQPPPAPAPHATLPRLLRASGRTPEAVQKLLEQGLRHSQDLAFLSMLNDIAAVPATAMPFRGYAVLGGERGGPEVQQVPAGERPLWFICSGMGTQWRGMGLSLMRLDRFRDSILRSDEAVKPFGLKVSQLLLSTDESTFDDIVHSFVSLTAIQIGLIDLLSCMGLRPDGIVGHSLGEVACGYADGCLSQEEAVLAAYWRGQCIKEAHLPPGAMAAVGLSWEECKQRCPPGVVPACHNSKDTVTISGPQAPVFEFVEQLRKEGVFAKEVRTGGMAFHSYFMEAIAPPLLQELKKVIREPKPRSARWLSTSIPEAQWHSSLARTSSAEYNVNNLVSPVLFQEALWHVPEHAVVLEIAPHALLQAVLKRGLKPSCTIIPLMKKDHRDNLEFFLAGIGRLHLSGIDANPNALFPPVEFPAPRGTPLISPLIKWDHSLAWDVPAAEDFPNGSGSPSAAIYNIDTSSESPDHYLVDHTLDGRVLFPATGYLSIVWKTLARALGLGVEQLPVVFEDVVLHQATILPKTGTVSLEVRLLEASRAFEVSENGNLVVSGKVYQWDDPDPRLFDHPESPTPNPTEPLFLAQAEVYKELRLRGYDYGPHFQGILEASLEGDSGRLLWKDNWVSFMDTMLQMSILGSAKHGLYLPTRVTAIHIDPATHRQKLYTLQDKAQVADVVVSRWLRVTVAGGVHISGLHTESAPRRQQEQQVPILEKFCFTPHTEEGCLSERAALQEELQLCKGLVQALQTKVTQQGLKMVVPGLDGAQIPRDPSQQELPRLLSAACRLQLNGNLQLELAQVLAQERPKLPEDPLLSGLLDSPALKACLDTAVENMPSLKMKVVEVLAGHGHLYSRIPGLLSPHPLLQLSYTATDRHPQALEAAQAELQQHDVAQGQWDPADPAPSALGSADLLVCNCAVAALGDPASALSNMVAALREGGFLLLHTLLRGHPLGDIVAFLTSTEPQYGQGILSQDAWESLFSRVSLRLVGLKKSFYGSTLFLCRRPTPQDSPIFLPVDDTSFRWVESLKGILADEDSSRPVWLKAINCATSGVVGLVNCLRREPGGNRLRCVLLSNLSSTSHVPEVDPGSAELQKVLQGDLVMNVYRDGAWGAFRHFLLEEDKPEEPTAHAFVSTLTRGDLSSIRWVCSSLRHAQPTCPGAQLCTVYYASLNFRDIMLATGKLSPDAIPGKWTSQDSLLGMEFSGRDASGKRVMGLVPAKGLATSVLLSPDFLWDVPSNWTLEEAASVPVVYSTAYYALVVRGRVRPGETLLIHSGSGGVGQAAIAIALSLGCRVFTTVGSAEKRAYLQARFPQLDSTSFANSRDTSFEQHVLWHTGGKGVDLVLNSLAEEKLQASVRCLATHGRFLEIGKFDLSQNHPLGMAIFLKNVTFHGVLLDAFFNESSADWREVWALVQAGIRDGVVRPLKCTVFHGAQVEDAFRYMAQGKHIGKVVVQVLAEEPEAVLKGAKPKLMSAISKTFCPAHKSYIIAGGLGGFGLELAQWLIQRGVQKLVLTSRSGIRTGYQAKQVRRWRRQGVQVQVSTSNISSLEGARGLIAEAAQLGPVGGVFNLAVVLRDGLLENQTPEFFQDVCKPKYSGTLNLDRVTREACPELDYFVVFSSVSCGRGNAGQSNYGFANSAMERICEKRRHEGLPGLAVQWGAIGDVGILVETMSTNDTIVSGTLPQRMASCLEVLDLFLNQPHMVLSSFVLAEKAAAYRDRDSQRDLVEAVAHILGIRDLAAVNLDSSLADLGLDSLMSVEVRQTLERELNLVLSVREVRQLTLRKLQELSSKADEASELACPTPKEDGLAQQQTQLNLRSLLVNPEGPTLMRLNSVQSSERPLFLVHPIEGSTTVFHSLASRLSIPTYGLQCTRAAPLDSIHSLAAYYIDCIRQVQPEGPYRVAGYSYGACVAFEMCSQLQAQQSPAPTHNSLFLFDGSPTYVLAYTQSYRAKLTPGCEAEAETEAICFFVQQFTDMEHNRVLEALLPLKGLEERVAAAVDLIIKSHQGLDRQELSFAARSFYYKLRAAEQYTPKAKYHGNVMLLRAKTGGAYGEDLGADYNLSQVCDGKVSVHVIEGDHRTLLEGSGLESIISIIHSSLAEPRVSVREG
# Runt-SMMHC FRET: inhibitors of RUNX1 Runt–CBFb-SMMHC binding, primary screen, biochemical, FRET, Cerulean-Runt, Venus-CBFb-SMMHC, uHTS; Runt-related transcription factor 1 (Homo sapiens) + Core-binding factor subunit beta …; Cerulean-Runt/Venus-CBFb-SMMHC FRET ratio 530/480, 1 h; inhibition, % at 20 µM; 0.74% of 220,000 active; AID 1434, 2008;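 active = mean inhibition across duplicate retests at 20 µM reaching about 50%, limit read from the data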;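 note: 0% = DMSO wells and 100% = wells with excess untagged CBFb-SMMHC; inhibitors lower the FRET ratio by blocking Runt binding to CBFb-SMMHC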
# Calpain2 inh: inhibitors of pig calpain II, primary screen, biochemical, fluorogenic peptide substrate, 1536-well; purified calpain II, 30 min; inhibition, % at 16 µM; 0.37% of 220,000 active; AID 1236, 2008;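 active = inhibition above about 50%, limit read from the data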
# Runt-CBFb FRET: inhibitors of RUNX1 Runt–CBFb binding, primary screen, biochemical, FRET, Cerulean-Runt, Venus-CBFb, uHTS; Runt-related transcription factor 1 (Homo sapiens) + Core-binding factor subunit beta …; Cerulean-Runt/Venus-CBFb FRET ratio 530/480, 1 h; 0.46% of 220,000 active; inhibition, % at 20 µM;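 active = inhibition over about 50% at 20 µM in the single-dose screen, limit read from the data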;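 note: 0% = DMSO wells and 100% = excess unlabeled CBFb competitor control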
#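 System: Cerulean-labeled Runt domain protein | Quantity: 100 nM of each labeled protein | Schedule: 1 h compound exposure, room temperature | Detection: Fluorescence energy transfer, 422 nm excitation, 530/480 nm emission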
# * marks the source's active call; other numbers are inactive results; i = inactive; ? = inconclusive; nt = not tested or not shown.
SMILES,RanGTP-Impb inh,FAS-TE inh,Runt-SMMHC FRET,Calpain2 inh,Runt-CBFb FRET
O=C(CNC1CCCCCC1)c1cccs1,0,-13,-1,11,3
COc1cc(OC)c(OC)cc1/C=N/n1c(COc2ccccc2)n[nH]c1=S,0,3,nt,nt,nt
COc1ccc(Cl)cc1NC(=O)CN(C)C(=O)c1ccc(-n2nc(C)cc2C)cc1,nt,-4,nt,nt,nt
CCOC(=O)Cc1csc(NS(=O)(=O)c2ccc(Br)cc2)n1,37*,-1,-2,-10,0
CCc1ccc(OCCCCCn2ccnc2)cc1,-1,-7,nt,nt,nt
COc1cccc(S(=O)(=O)NCc2ccc(C(=O)N3CCN(C)CC3)cc2)c1,0,-7,nt,nt,nt
CCOC(=O)C1=C(CSc2nc3c(cc2C#N)CN(C)CC3)OC(N)=C(C#N)C1c1ccc(F)cc1 (centres undefined),19*,17,63*,-237,36
COc1ccc(-c2oc3cccnc3c2C#CC2(O)CCCCC2)cc1,23*,21,nt,nt,nt
CCOC(=O)C1CCN(CCC(=O)Nc2ccc(Br)c(C)c2)CC1,6,1,nt,nt,nt
COCCNC(=S)NCCCNc1nc2cc3c(cc2cc1C#N)OCO3,87*,-7,48,i,15
CC(NC(=O)c1ccccc1)c1ccc(F)cc1 (centres undefined),-4,-8,2,62*,-1
COC(=O)Cn1c(=O)c2c(n(Cc3ccccc3)c1=O)N/C(=C/c1ccc(OC)cc1)C2=O,20*,-2,30,-23,-20
O=C(CSc1ccc2nnc(-c3cccnc3)n2n1)Nc1ccccc1F,nt,-6,nt,nt,nt
O=C(CCN1C(=O)/C(=C/c2ccc3c(c2)OCO3)SC1=S)Nc1ccccc1,0,-6,-49,58*,-15
Cc1ccc(S(=O)(=O)c2cc3c(=O)n4ccccc4nc3n(C3CCCCC3)c2=N)cc1,48*,46,nt,nt,nt
COc1cnc(SCc2c(Cl)cccc2Cl)nc1Cl,4,34,0,51*,0
CCOC(=O)C(C(=O)OCC)C(C)(C)/C(C)=N\Nc1ccc([N+](=O)[O-])cc1[N+](=O)[O-],2,35,-2,6,-4
CNC(=O)c1c(NC(=O)c2ccc(S(=O)(=O)N3CC(C)OC(C)C3)cc2)sc2c1CCN(C(C)C)C2 (centres undefined),62*,-6,nt,nt,nt
CC1CN(c2cnn(C(C)C)c(=O)c2Cl)CC(C)O1 (centres undefined),1,-4,nt,nt,nt
CC1CN(Cc2cc(=O)oc3cc(O)c(Cl)cc23)CC(C)O1 (centres undefined),61*,-4,nt,nt,nt
COc1cccc(CN(C)C(=O)/C=C/c2ccc(S(=O)(=O)N3CCCCCC3)cc2)c1,1,18,nt,nt,nt
CCCCC[C@@H]1[C@@H]2C(=C(OCC)C[C@@H]3C(=O)N(c4ccccc4)C(=O)[C@H]23)[C@H](c2ccccc2)N1S(=O)(=O)c1ccc(C)cc1,nt,27,nt,nt,nt
Cc1ccc(S(=O)(=O)N(C)c2ccc(C)c([N+](=O)[O-])c2)cc1,-5,7,1,50*,1
Cc1cccc(C2=NN(c3ccc(Br)cc3)[C@@H](C(=O)N3CCOC3=O)[C@@H]2C)c1,nt,39,nt,nt,nt
Cn1nnnc1SCC(=O)NC1CCCCC1,-3,-4,2,57*,-1
SMILES,RanGTP-Impb inh,FAS-TE inh,Runt-SMMHC FRET,Calpain2 inh,Runt-CBFb FRET
COc1ccc(NC2CCCN(C(=O)CSc3ccccc3)C2)cc1OC (centres undefined),2,-2,nt,nt,nt
Cc1c(=O)n(OCc2ccccc2F)c2ccccc2[n+]1[O-],-5,1,2,73*,1
COc1ccc(CCCc2nnc(SCC(=O)Nc3ccc(C)c(C)c3)o2)cc1,1,15,3,60*,-30
O=C(COC(=O)c1cccnc1Cl)NC(=O)c1ccc(OC(F)F)cc1,nt,0,nt,nt,nt
Cc1ccc2nc3nc(NCC4CCCO4)c(C(=O)NC4CCCCC4)cc3c(=O)n2c1 (centres undefined),177*,nt,nt,i,nt
CCOC(=O)CC(=O)CSc1nc2c(c(C)c1C#N)CCC2,24*,15,13,-166,11

# Assay outcomes (PubChem BioAssay)
